What all share (format): cell-based
For assay [1], the target named is Transient receptor potential cation channel subfamily V member 1 (Rattus norvegicus) (UniProt O35433). The experiment in a line: Ratio of I-RTX Ki to compound Ki for rat TRPV1 expressed in CHO cells.
For assay [2], the target named is T1, Transient receptor potential cation channel subfamily V member 1 (Homo sapiens, UniProt Q8NER1). The experiment in a line: Antagonist activity at human TRPV1 expressed in CHO cells assessed as inhibition of capsaicin-stimulated Ca2+ uptake. An outline of the steps:
(§1)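 Functional 45Ca2+ uptake assay in CHO cells heterologously expressing rat or human TRPV1. Agonism is reported as EC50, and as % of the capsaicin response. Antagonism is reported as Ki(ant) against capsaicin-stimulated 45Ca2+ uptake, and as % antagonism of that response. Ki and EC50 are mean ± SEM of three or more independent experiments.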

In assay [3] the target is T1, Transient receptor potential cation channel subfamily V member 1. The assay can be described thus: Displacement of [3H]RTX from human TRPV1 expressed in CHO cells. The essentials:
(§2)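 Competitive binding against [3H]RTX on rat or human TRPV1 heterologously expressed in CHO cells. Affinity is reported as Ki, as mean ± SEM of three or more independent experiments.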

Assay [4] has as its target T2, Transient receptor potential cation channel subfamily V member 1 (Rattus norvegicus, UniProt O35433). The assay can be described thus: Antagonist activity at rat TRPV1 expressed in CHO cells assessed as inhibition of capsaicin-stimulated Ca2+ uptake. An outline of the steps:
as §1

Assay [5] concerns the target T2, Transient receptor potential cation channel subfamily V member 1. The experiment in a line: Displacement of [3H]RTX from rat TRPV1 expressed in CHO cells. An outline of the steps:
as §2
(In a radioligand displacement assay an active substance lowers the binding of a labelled ligand.)

The target of assay [6] is Transient receptor potential cation channel subfamily V member 1 (Rattus norvegicus) (UniProt O35433). The assay can be described thus: Partial antagonist activity at rat TRPV1 expressed in CHO cells assessed as inhibition of capsaicin-stimulated Ca2+ uptake measured as residual agonism. The conditions noted are these: concentration not given here. The essentials:
as §1

The target of assay [7] is T1, Transient receptor potential cation channel subfamily V member 1. The experiment in a line: Agonist activity at human TRPV1 expressed in CHO cells assessed as stimulation of Ca2+ uptake. The essentials: as §1
The target of assay [8] is T2, Transient receptor potential cation channel subfamily V member 1. The experiment in a line: Agonist activity at rat TRPV1 expressed in CHO cells assessed as stimulation of Ca2+ uptake. An outline of the steps:
as §1

Assay [9] has as its target Transient receptor potential cation channel subfamily V member 1 (Rattus norvegicus) (UniProt O35433). The experiment in a line: Agonist activity at rat TRPV1 expressed in CHO cells assessed as stimulation of Ca2+ uptake relative to capsaicin. An outline of the steps:
as §1

T1 sequence (Q8NER1 whole entry): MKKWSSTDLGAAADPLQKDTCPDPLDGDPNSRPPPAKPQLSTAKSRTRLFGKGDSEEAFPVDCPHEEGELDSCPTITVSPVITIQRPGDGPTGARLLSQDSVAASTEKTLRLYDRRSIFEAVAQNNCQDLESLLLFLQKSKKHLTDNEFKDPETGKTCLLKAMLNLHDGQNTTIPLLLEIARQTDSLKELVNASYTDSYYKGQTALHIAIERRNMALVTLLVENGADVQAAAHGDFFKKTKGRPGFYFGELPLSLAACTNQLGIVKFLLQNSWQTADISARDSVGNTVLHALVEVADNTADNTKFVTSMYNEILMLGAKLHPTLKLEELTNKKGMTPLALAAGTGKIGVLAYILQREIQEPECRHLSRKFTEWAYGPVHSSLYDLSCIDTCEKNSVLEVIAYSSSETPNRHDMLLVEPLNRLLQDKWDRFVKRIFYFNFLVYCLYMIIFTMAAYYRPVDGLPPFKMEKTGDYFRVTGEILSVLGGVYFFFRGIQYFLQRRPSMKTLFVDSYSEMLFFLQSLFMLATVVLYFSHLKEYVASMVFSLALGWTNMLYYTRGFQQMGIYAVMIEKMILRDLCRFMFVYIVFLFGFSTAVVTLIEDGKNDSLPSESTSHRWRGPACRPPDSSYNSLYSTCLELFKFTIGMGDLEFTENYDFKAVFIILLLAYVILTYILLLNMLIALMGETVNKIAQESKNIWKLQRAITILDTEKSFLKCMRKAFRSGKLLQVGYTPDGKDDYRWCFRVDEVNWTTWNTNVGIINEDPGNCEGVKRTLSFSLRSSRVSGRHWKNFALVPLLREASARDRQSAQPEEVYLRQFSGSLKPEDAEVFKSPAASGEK
T2 sequence (O35433 whole entry): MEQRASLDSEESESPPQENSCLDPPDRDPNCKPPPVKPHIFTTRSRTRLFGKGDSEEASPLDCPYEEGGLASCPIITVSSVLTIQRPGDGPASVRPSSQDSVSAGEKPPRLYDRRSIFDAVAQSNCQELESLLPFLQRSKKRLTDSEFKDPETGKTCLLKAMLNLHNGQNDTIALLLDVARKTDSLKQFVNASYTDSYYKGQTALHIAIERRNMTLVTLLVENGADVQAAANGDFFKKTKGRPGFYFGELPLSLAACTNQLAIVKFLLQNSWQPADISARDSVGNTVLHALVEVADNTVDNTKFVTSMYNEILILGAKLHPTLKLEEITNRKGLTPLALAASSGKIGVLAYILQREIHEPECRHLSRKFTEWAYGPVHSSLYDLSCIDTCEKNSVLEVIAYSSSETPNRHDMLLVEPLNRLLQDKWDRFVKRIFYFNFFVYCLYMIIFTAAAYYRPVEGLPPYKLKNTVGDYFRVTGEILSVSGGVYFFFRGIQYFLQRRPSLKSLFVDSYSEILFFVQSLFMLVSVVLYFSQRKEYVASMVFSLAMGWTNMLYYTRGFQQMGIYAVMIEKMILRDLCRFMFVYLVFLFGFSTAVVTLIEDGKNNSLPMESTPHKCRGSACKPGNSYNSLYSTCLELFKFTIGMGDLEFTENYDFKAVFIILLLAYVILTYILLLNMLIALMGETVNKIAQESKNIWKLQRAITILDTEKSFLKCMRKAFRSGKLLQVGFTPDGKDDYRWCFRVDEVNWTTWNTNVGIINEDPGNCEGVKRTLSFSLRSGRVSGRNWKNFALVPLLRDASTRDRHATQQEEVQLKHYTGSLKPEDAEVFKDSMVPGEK
Sequence of Transient receptor potential cation channel subfamily V member 1 (Rattus norvegicus) (O35433 whole entry): as above

Regarding `C=C(C)[C@]12C[C@@H](C)[C@@]34O[C@](Cc5ccccc5)(O[C@@H]1[C@@H]3C=C(COC(=O)Oc1cc(Cl)c(N)c(OC)c1)C[C@]1(O)C(=O)C(C)=C[C@@H]41)O2`, the Ratio Ki in [1] amounted to 5. Besides, the inhibition constant Ki in [2] was 1400 nM; in assay [3], 330 nM; in assay [4], 4.06 nM; in assay [5] it was 2.5 nM.

With `C=C(C)[C@]12C[C@@H](C)[C@@]34O[C@](Cc5ccccc5)(O[C@@H]1[C@@H]3C=C(COC(=O)Oc1cc(Br)c(O)c(OC)c1)C[C@]1(O)C(=O)C(C)=C[C@@H]41)O2`, in assay [1], the Ratio Ki is 2. Moreover, in assay [6], the inhibition came out at 13%. The Ki in assay [2] is 512 nM; in assay [3] it was 33.3 nM; in [4], 5.2 nM; in assay [5], 1.64 nM.

With `C=C(C)[C@]12C[C@@H](C)[C@@]34O[C@](Cc5ccccc5)(O[C@@H]1[C@@H]3C=C(COC(=O)Oc1cc(I)c(O)c(OC)c1)C[C@]1(O)C(=O)C(C)=C[C@@H]41)O2`, the Ratio Ki in assay [1] was 5. Besides, the Ki in assay [2] came out at 189 nM; in assay [3], 49 nM; in assay [4], 2.23 nM; in assay [5] it was 1.66 nM.

Take `C=C(C)[C@]12C[C@@H](C)[C@@]34O[C@](Cc5ccccc5)(O[C@@H]1[C@@H]3C=C(COC(=O)Oc1cc(F)c(O)c(OC)c1)C[C@]1(O)C(=O)C(C)=C[C@@H]41)O2`: the results for the EC50 in assay [7] and in assay [8] were 16.3 nM and 4.97 nM, respectively. Moreover, the Ki turned out to be 138 nM in [3] and 1.17 nM in [5].

As for `C=C(C)[C@]12C[C@@H](C)[C@@]34O[C@](Cc5ccccc5)(O[C@@H]1[C@@H]3C=C(COC(=O)Oc1cc(Cl)c(O)c(OC)c1)C[C@]1(O)C(=O)C(C)=C[C@@H]41)O2`, the inhibitory constant (Ki) in assay [2] was determined as 451 nM; in assay [3] it was 50 nM; in [4], 21.3 nM; in [5], 1.64 nM. In [7], the concentration giving a half-maximal response (EC50) was 183 nM. The Activity in assay [9] worked out at 13%.

For `C=C(C)[C@]12C[C@@H](C)[C@@]34O[C@](Cc5ccccc5)(O[C@@H]1[C@@H]3C=C(COC(=O)Oc1ccc(N)c(OC)c1)C[C@]1(O)C(=O)C(C)=C[C@@H]41)O2`, the EC50 in [7] came out at 6.28 nM; in [8], 1.84 nM. For the same compound, the figures for the Ki in [3] and in assay [5] were 140 nM and 0.58 nM, respectively.

In the case of `C=C(C)[C@]12C[C@@H](C)[C@@]34O[C@](Cc5ccccc5)(O[C@@H]1[C@@H]3C=C(COC(=O)Oc1cc(F)c(N)c(OC)c1)C[C@]1(O)C(=O)C(C)=C[C@@H]41)O2`, the EC50 in assay [7] was 17.9 nM; in [8], 3.17 nM. Also, the Ki in [3] was determined as 830 nM; in assay [5], 2.21 nM. For the same compound, the Activity in assay [9] amounted to 83%.

In the case of `C=C(C)[C@]12C[C@@H](C)[C@@]34O[C@](Cc5ccccc5)(O[C@@H]1[C@@H]3C=C(COC(=O)Oc1cc(Br)c(N)c(OC)c1)C[C@]1(O)C(=O)C(C)=C[C@@H]41)O2`, the Ratio Ki in assay [1] stood at 5. For the same compound, the inhibition constant (Ki) in [2] came to 666 nM; in assay [3] it was 212 nM; in assay [4], 2.46 nM; in [5], 1.83 nM.

In the case of `C=C(C)[C@]12C[C@@H](C)[C@@]34O[C@](Cc5ccccc5)(O[C@@H]1[C@@H]3C=C(COC(=O)Oc1ccc(NS(C)(=O)=O)c(OC)c1)C[C@]1(O)C(=O)C(C)=C[C@@H]41)O2`, the results for the 50% effective concentration (EC50) in [7] and in [8] were 16.5 nM and 4.62 nM, respectively. For the same compound, the figures for the Ki in assay [3] and in [5] were 82 nM and 1.28 nM, respectively. Further, the Activity in assay [9] came out at 89%.

With `C=C(C)[C@]12C[C@@H](C)[C@@]34O[C@](Cc5ccccc5)(O[C@@H]1[C@@H]3C=C(COC(=O)Oc1cc(I)c(N)c(OC)c1)C[C@]1(O)C(=O)C(C)=C[C@@H]41)O2`, the inhibition constant Ki in [2] was 1800 nM; in assay [3], 990 nM; in [4], 2.68 nM; in [5] it was 3.01 nM.

Take `C=C(C)[C@]12C[C@@H](C)[C@@]34O[C@](Cc5ccccc5)(O[C@@H]1[C@@H]3C=C(COC(=O)Cc1cc(I)c(O)c(OC)c1)C[C@]1(O)C(=O)C(C)=C[C@@H]41)O2` [IODORESINIFERATOXIN]: the inhibition constant Ki in assay [2] is 5.87 nM; in [3] it was 11.8 nM.

As for `C=C(C)[C@]12C[C@@H](C)[C@@]34O[C@](Cc5ccccc5)(O[C@@H]1[C@@H]3C=C(COC(=O)Cc1ccc(O)c(OC)c1)C[C@]1(O)C(=O)C(C)=C[C@@H]41)O2` [RESINIFERATOXIN], the concentration for a half-maximal effect (EC50) in assay [7] amounted to 0.92 nM. For the same compound, the Ki in [3] amounted to 1.23 nM.

As usually defined, the Ki is the equilibrium dissociation constant of an inhibitor or competing ligand from its target. What is called inhibition is the percentage by which the read-out fell short of the control. The EC50 is the midpoint of the concentration-response curve.
